In ChEMBL document CHEMBL1129500, “Substituted 2,5'-Bi-1H-benzimidazoles: topoisomerase I inhibition and cytotoxicity” (J Med Chem, 1996):

Legend:
RPMI 8402 = assay: Cytotoxicity against human lymphoblast cell line RPMI 8402; type: functional, cell-based
How it was run: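 RPMI 8402 human lymphoblasts grown in suspension at 37 °C, 5% CO2, in RPMI with 10% heat-inactivated FBS, 2 mM L-glutamine, penicillin and streptomycin. Seeded at 2000 cells/well and exposed to drug continuously for 4 days. Viability read by MTT tetrazolium microtiter assay, giving IC50. Highest dose tested 25 µM.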

[1] = test system: DNA topoisomerase 1 (Bos taurus); assay: Effective concentration against Topoisomerase-I (purified from calf thymus gland) mediated DNA cleavage relative to Hoechst 33342

| REC [1] | Structure (SMILES) | IC50 (RPMI 8402) [nM] |
| --- | --- | --- |
| 1 | Cc1ccc(-c2nc3cc(-c4nc5cc(N6CCN(C)CC6)ccc5[nH]4)ccc3[nH]2)cc1 | 830 |
| 10 | Cc1ccccc1-c1nc2cc(-c3nc4cc(N5CCN(C)CC5)ccc4[nH]3)ccc2[nH]1 | 590 |
| 100 | Cc1cccc(-c2nc3cc(-c4nc5cc(C(N)=O)ccc5[nH]4)ccc3[nH]2)c1 | 8200 |
| 1 | Cc1ccc(-c2nc3cc(-c4nc5cc(C#N)ccc5[nH]4)ccc3[nH]2)cc1 | 570 |
| 20 | CN1CCN(c2ccc3[nH]c(-c4ccc5[nH]c(-c6cccc7ccccc67)nc5c4)nc3c2)CC1 | 330 |
| 100 | Cc1cccc(-c2nc3cc(-c4nc5cc(C#N)ccc5[nH]4)ccc3[nH]2)c1 | 860 |
| 10 | Cc1ccc(-c2nc3cc(-c4nc5cc(C(N)=O)ccc5[nH]4)ccc3[nH]2)cc1 | > 25000 |
| 1 | Cc1cccc(-c2nc3cc(-c4nc5cc(N6CCN(C)CC6)ccc5[nH]4)ccc3[nH]2)c1 | 360 |
| 10 | CN1CCN(c2ccc3[nH]c(-c4ccc5[nH]c(-c6ccc7ccccc7c6)nc5c4)nc3c2)CC1 | 110 |
| 1 | CN1CCN(c2ccc3[nH]c(-c4ccc5[nH]c(-c6ccccc6)nc5c4)nc3c2)CC1 | 490 |

Further lines, the compound ahead of its results:

| Structure (SMILES) | REC [1] | IC50 (RPMI 8402) [nM] |
| --- | --- | --- |
| NC(=O)c1ccc2[nH]c(-c3ccc4[nH]c(-c5cccc6ccccc56)nc4c3)nc2c1 | 20 | 3700 |
| N#Cc1ccc2[nH]c(-c3ccc4[nH]c(-c5cccc6ccccc56)nc4c3)nc2c1 | 10 | 650 |
| N#Cc1ccc2[nH]c(-c3ccc4[nH]c(-c5ccc6ccccc6c5)nc4c3)nc2c1 | 10 | 130 |
| NC(=O)c1ccc2[nH]c(-c3ccc4[nH]c(-c5ccc6ccccc6c5)nc4c3)nc2c1 | 100 | 740 |
| Cc1ccccc1-c1nc2cc(-c3nc4cc(C(N)=O)ccc4[nH]3)ccc2[nH]1 | 100 | 8200 |
| N#Cc1ccc2[nH]c(-c3ccc4[nH]c(-c5ccccc5)nc4c3)nc2c1 | > 100 | > 25000 |
| Cc1ccccc1-c1nc2cc(-c3nc4cc(C#N)ccc4[nH]3)ccc2[nH]1 | > 100 | 1200 |
| NC(=O)c1ccc2[nH]c(-c3ccc4[nH]c(-c5ccccc5)nc4c3)nc2c1 | 10 | > 25000 |
